Here are results for 34 molecules from ChEMBL document CHEMBL3259806, “Design, synthesis and biological evaluation of novel tripeptidyl epoxyketone derivatives constructed from β-amino acid as proteasome inhibitors” (Bioorg Med Chem, 2014).

Calls of active or inactive are those of the source. The rule behind the calls is not given here.

In assay [1] the target is 26S proteasome (Homo sapiens) (UniProt Q99460+P49721+P20618+P28074+P28062+P28065+P28072+O00487+P25786+P25787+P25788+P25789+P28066+P60900+O14818+Q8TAA3+P40306+A5LHX3+P49720+P28070+Q99436+Q16186+P35998+P62191+P43686+P62333+P17980+P62195+Q13200+O43242+O00232+O00231+Q15008+P51665+Q9UNM6+P55036+P48556+P60896). Nature of the assay: Inhibition of chymotrypsin-like enzyme activity of purified human 20S proteasome using Suc-Leu-Leu-Val-Tyr-AMC as substrate at 1 ug/ml by fluorescence method. It counts as protein-complex assay. Put shortly:
(§1)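 Purified human 20S proteasome preincubated with compound for 15 min. Fluorogenic substrate Suc-Leu-Leu-Val-Tyr-AMC (50 µM) then added to read chymotrypsin-like activity.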

The target in the next assay is 26S proteasome. The experiment in a line: Inhibition of chymotrypsin-like enzyme activity of purified human 20S proteasome using Suc-Leu-Leu-Val-Tyr-AMC as substrate by fluorescence method. It counts as protein-complex assay. Put shortly:
as §1

The test system of assay [2] is RPMI-8226. Nature of the assay: Cytotoxic activity against human RPMI8226 cells after 72 hrs by MTS assay. It counts as functional, cell-based. To be noted: RPMI-8226, 72 h. Put shortly: (§2)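 100 µL cell suspension (10⁴ cells/well) seeded in 96-well plates; compound exposure 72 h, then MTS at 0.5 mg/mL final for 2–4 h. Absorbance read at 490 nm with 690 nm background subtraction. Growth inhibitory ratio = (A_control − A_sample)/A_control.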
In general terms: Formazan colour is commonly taken as a measure of viable cells.

Assay [3] in a line: Cytotoxic activity against human NCI-H929 cells after 72 hrs by MTS assay. It counts as functional, cell-based. The following applies: NCI-H929, 72 h. Put shortly: as §2
The subject of assay [4] is RPMI-8226. Nature of the assay: Induction of apoptosis human RPMI8226 cells assessed as PARP cleavage at 100 nM after 12 hrs by Western blot analysis. It counts as functional, cell-based. Put shortly: (§3)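 RPMI 8226 cells in 6-well plates exposed to compounds for 12 h; DMSO as vehicle control. Cells rinsed twice in ice-cold PBS and lysed in 1× SDS loading buffer. Lysates run on 10% SDS–PAGE and transferred to PVDF. Blocked 1 h in 5% milk, primary antibodies 2 h, secondary 1 h, ECL detection. Probed for poly-ubiquitin, PARP, cleaved PARP, β-actin.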
In general terms: Immunoblotting shows a protein as a band on a membrane.

Assay [5] concerns RPMI-8226. The experiment in a line: Induction of apoptosis human RPMI8226 cells assessed as accumulation of poly-ubiquitin at 100 nM after 12 hrs by Western blot analysis. It counts as functional, cell-based. Put shortly:
as §3

The term inhibition denotes the change of the read-out against control, counted positive when it falls. Lower therefore signals a weak effect. Molecule `CC(C)C[C@H](NC(=O)c1ccccc1)C(=O)NC(CC(=O)N[C@@H](Cc1ccccc1)C(=O)[C@@]1(C)CO1)c1ccccc1` (some centres undefined) showed an inhibition in assay [1] of 1.56%.

Molecule `CC(C)C[C@H](NC(=O)c1cccnc1)C(=O)NC(CC(=O)N[C@@H](Cc1ccccc1)C(=O)[C@@]1(C)CO1)c1ccccc1` (some centres undefined) displayed an inhibition in assay [1] of 3.16%.

By IC50 is commonly meant the point on the concentration scale where inhibition reaches its midpoint. High values mean lower potency, low ones higher potency. On to `CC(C)C[C@H](NC(=O)[C@H](Cc1ccccc1)NC(=O)CC(NC(=O)c1cccnc1)c1ccccc1)C(=O)[C@@]1(C)CO1` (some centres undefined), for which, in assay [1], the inhibition was 85.8%. The IC50 stood at 340 nM on 26S proteasome, 4730 nM in the assay on RPMI-8226 [2] and 8700 nM in assay [3].

`CC(C)C[C@H](NC(=O)[C@H](Cc1ccccc1)NC(=O)CC(NC(=O)CN1CCOCC1)c1ccccc1)C(=O)[C@@]1(C)CO1` (some centres undefined) registered an inhibition in assay [1] of 40%.

In assay [1], `CC(C)C[C@H](NC(=O)CC(NC(=O)[C@H](Cc1ccccc1)NC(=O)c1ccccc1)c1ccccc1)C(=O)[C@@]1(C)CO1` (some centres undefined) came in with an inhibition of 0.3%.

Turning to `CC(C)C[C@H](NC(=O)[C@H](Cc1ccccc1)NC(=O)C[C@H](NC(=O)c1ccc(C(F)(F)F)cc1)c1ccccc1)C(=O)[C@@]1(C)CO1`, the inhibition in assay [1] is 25.6%.

`CC(C)C[C@H](NC(=O)CC(NC(=O)[C@H](Cc1ccccc1)NC(=O)c1cccnc1)c1ccccc1)C(=O)[C@@]1(C)CO1` (some centres undefined) showed an inhibition in assay [1] of 0.48%.

Molecule `CC(C)C[C@H](NC(=O)[C@H](Cc1ccccc1)NC(=O)CC(NC(=O)c1ccc(-c2ccccc2)cc1)c1ccccc1)C(=O)[C@@]1(C)CO1` (some centres undefined) had an inhibition in assay [1] of 47.3%.

As to `CC(C)C[C@H](NC(=O)[C@H](Cc1ccccc1)NC(=O)CC(NC(=O)c1ccc2ccccc2c1)c1ccccc1)C(=O)[C@@]1(C)CO1` (some centres undefined), the inhibition in assay [1] is 74.8%. Moreover, the IC50 is 190 nM against 26S proteasome, 420 nM in the assay on RPMI-8226 [2] and 700 nM in assay [3].

With `CC(C)C[C@H](NC(=O)[C@H](Cc1ccccc1)NC(=O)c1cnccn1)B(O)O` [BORTEZOMIB], the IC50 in the assay on RPMI-8226 [2] is 7.96 nM; in assay [3], 10.8 nM.

`CC(C)C[C@H](NC(=O)CC(NC(=O)[C@H](Cc1ccccc1)NC(=O)c1cnccn1)c1ccccc1)C(=O)[C@@]1(C)CO1` (some centres undefined): the inhibition in assay [1] came to 1.51%.

For `CC(C)C[C@H](NC(=O)[C@H](Cc1ccccc1)NC(=O)CC(NC(=O)c1ccc(C(F)(F)F)cc1)c1ccccc1)C(=O)[C@@]1(C)CO1` (some centres undefined), the inhibition in assay [1] came out at 76%. Moreover, the IC50 came out at 220 nM at 26S proteasome, 320 nM in the assay on RPMI-8226 [2] and 960 nM in assay [3].

As to `CC(C)C[C@H](NC(=O)c1cnccn1)C(=O)NC(CC(=O)N[C@@H](Cc1ccccc1)C(=O)[C@@]1(C)CO1)c1ccccc1` (some centres undefined), the inhibition in assay [1] worked out at 8.7%.

For `COc1ccc(C(=O)N[C@@H](CC(C)C)C(=O)NC(CC(=O)N[C@@H](CC(C)C)C(=O)[C@@]2(C)CO2)c2ccccc2)cc1` (some centres undefined), in assay [1], the inhibition was determined as 0.56%.

In assay [1], `COc1ccc(C(=O)N[C@@H](CC(C)C)C(=O)NC(CC(=O)N[C@@H](Cc2ccccc2)C(=O)[C@@]2(C)CO2)c2ccccc2)cc1` (some centres undefined) yielded an inhibition of 0.39%.

With `CC(C)C[C@H](NC(=O)[C@H](Cc1ccccc1)NC(=O)C[C@@H](NC(=O)c1ccc2ccccc2c1)c1ccccc1)C(=O)[C@@]1(C)CO1`, in assay [1], the inhibition is 86.1%. Moreover, the IC50 amounted to 110 nM on 26S proteasome, 230 nM with RPMI-8226 [2] and 170 nM in assay [3]. The outcome in the assay on RPMI-8226 [4] and in the assay on RPMI-8226 [5] was Active.

`CC(C)C[C@H](NC(=O)[C@H](Cc1ccccc1)NC(=O)CC(NC(=O)c1cnccn1)c1ccccc1)C(=O)[C@@]1(C)CO1` (some centres undefined) returned an inhibition in assay [1] of 48.6%.

Regarding `COc1ccc(C(=O)N[C@@H](Cc2ccccc2)C(=O)NC(CC(=O)N[C@@H](CC(C)C)C(=O)[C@@]2(C)CO2)c2ccccc2)cc1` (some centres undefined), in assay [1], the inhibition turned out to be 0.3%. For the same molecule, the result in the assay with RPMI-8226 [4] and with RPMI-8226 [5] was inactive.

Take `CC(C)C[C@H](NC(=O)[C@H](CCc1ccccc1)NC(=O)CN1CCOCC1)C(=O)N[C@@H](Cc1ccccc1)C(=O)N[C@@H](CC(C)C)C(=O)[C@@]1(C)CO1` [CARFILZOMIB]: the IC50 in the assay on RPMI-8226 [2] was 13.2 nM; in assay [3], 21.3 nM.

Molecule `CC(C)C[C@H](NC(=O)c1ccccc1)C(=O)NC(CC(=O)N[C@@H](CC(C)C)C(=O)[C@@]1(C)CO1)c1ccccc1` (some centres undefined) returned an inhibition in assay [1] of 6.42%.

`CC(C)C[C@H](NC(=O)[C@H](Cc1ccccc1)NC(=O)CC(NC(=O)c1ccc(F)cc1)c1ccccc1)C(=O)[C@@]1(C)CO1` (some centres undefined) had an inhibition in assay [1] of 87.7%. Moreover, the IC50 came to 380 nM against 26S proteasome, 1550 nM in the assay on RPMI-8226 [2] and 2370 nM in assay [3].

For the molecule `CC(C)C[C@H](NC(=O)[C@H](Cc1ccccc1)NC(=O)CC(NC(=O)c1ccco1)c1ccccc1)C(=O)[C@@]1(C)CO1` (some centres undefined), the inhibition in assay [1] was found to be 42.3%.

For the molecule `COc1ccc(C(=O)NC(CC(=O)N[C@@H](Cc2ccccc2)C(=O)N[C@@H](CC(C)C)C(=O)[C@@]2(C)CO2)c2ccccc2)cc1` (some centres undefined), the inhibition in assay [1] was found to be 84.1%. The values for the IC50 (against 26S proteasome; in the assay with RPMI-8226 [2]; in assay [3]) were 340 nM, 1160 nM and 1350 nM, respectively.

For the molecule `CC(C)C[C@H](NC(=O)[C@H](Cc1ccccc1)NC(=O)C[C@H](NC(=O)c1ccc2ccccc2c1)c1ccccc1)C(=O)[C@@]1(C)CO1`, the inhibition in assay [1] was determined as 11.8%.

Molecule `CC(C)C[C@H](NC(=O)c1ccc(F)cc1)C(=O)NC(CC(=O)N[C@@H](CC(C)C)C(=O)[C@@]1(C)CO1)c1ccccc1` (some centres undefined) showed an inhibition in assay [1] of 5.46%.

For `CC(C)C[C@H](NC(=O)CC(NC(=O)[C@H](Cc1ccccc1)NC(=O)c1ccc(F)cc1)c1ccccc1)C(=O)[C@@]1(C)CO1` (some centres undefined), in assay [1], the inhibition worked out at 0.37%.

Turning to `CC(C)C[C@H](NC(=O)c1ccc(F)cc1)C(=O)NC(CC(=O)N[C@@H](Cc1ccccc1)C(=O)[C@@]1(C)CO1)c1ccccc1` (some centres undefined), the inhibition in assay [1] is 1.43%.

As for `CC(C)C[C@H](NC(=O)[C@H](Cc1ccccc1)NC(=O)CC(NC(=O)C1CCOCC1)c1ccccc1)C(=O)[C@@]1(C)CO1` (some centres undefined), in assay [1], the inhibition came out at 69.5%. This molecule displayed an IC50 on 26S proteasome of 630 nM.

Molecule `CC(C)C[C@H](NC(=O)c1cccnc1)C(=O)NC(CC(=O)N[C@@H](CC(C)C)C(=O)[C@@]1(C)CO1)c1ccccc1` (some centres undefined) gave an inhibition in assay [1] of 0.84%.

In assay [1], `CC(C)C[C@H](NC(=O)[C@H](Cc1ccccc1)NC(=O)CC(NC(=O)c1ccccc1)c1ccccc1)C(=O)[C@@]1(C)CO1` (some centres undefined) showed an inhibition of 88.5%. Moreover, the IC50 at 26S proteasome stood at 440 nM; in the assay with RPMI-8226 [2] it was 1680 nM; in assay [3], 2690 nM.

With `CC(C)C[C@H](NC(=O)[C@H](Cc1ccccc1)NC(=O)CC(NC(=O)c1ccc(C#N)cc1)c1ccccc1)C(=O)[C@@]1(C)CO1` (some centres undefined), the inhibition in assay [1] is 72%. Further, the IC50 on 26S proteasome is 360 nM; in the assay with RPMI-8226 [2], 410 nM; in assay [3] it was 610 nM.

The molecule `CC(C)C[C@H](NC(=O)[C@H](Cc1ccccc1)NC(=O)C[C@@H](NC(=O)c1ccc(C(F)(F)F)cc1)c1ccccc1)C(=O)[C@@]1(C)CO1` had an inhibition in assay [1] of 84.4%. The IC50 on 26S proteasome came out at 170 nM; in the assay with RPMI-8226 [2], 340 nM; in assay [3], 230 nM.

For `CC(C)C[C@H](NC(=O)[C@H](Cc1ccccc1)NC(=O)CC(NC(=O)c1cccs1)c1ccccc1)C(=O)[C@@]1(C)CO1` (some centres undefined), in assay [1], the inhibition is 62.5%. Besides, at 26S proteasome, the 50% inhibitory concentration (IC50) was 950 nM.

`CC(C)C[C@H](NC(=O)c1cnccn1)C(=O)NC(CC(=O)N[C@@H](CC(C)C)C(=O)[C@@]1(C)CO1)c1ccccc1` (some centres undefined) yielded an inhibition in assay [1] of 9.01%.
